Assays:
[1] = Growth inhibition of human RXF393 cells assessed as cell growth at 10^-4 M incubated for 48 hrs by sulforhodamine B assay; format: functional; details: RXF 393, 48 h, read-out: Activity
[2] = Growth inhibition of human UO31 cells assessed as cell growth at 10^-4 M incubated for 48 hrs by sulforhodamine B assay; format: functional; details: UO-31, 48 h, read-out: Activity
[3] = Growth inhibition of human HCC2998 cells incubated for 48 hrs by sulforhodamine B assay; format: functional; details: HCC 2998, 48 h
Procedure, shortened: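 Cells seeded at 5,000–40,000/well according to doubling time and preincubated 24 h at 37 °C, 5% CO2. Time-zero plates were TCA-fixed. DMSO concentrate was diluted in medium with 50 µg/ml gentamicin to give five concentrations (10-fold or ½ log steps), then exposed 48 h. Cells were TCA-fixed, stained with 0.4% SRB and read at 515 nm. Percent growth was taken against time-zero and control; GI50, TGI and LC50 derived.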

[4] = Growth inhibition of human OVCAR4 cells incubated for 48 hrs by sulforhodamine B assay; format: functional; details: OVCAR-4, 48 h
Procedure, shortened: (§1)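 Cells were plated at 5,000–40,000 per well according to doubling time and preincubated 24 h at 37 °C in 5% CO2; time-zero plates were then TCA-fixed. Five concentrations (10-fold or ½-log dilutions, DMSO stock) were incubated 48 h. Cells were TCA-fixed, stained with 0.4% SRB and read at 515 nm. GI50 was taken where [(Ti−Tz)/(C−Tz)]×100 = 50.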

[5] = Growth inhibition of human SKOV3 cells incubated for 48 hrs by sulforhodamine B assay; format: functional; details: SK-OV-3, 48 h; procedure, shortened: as §1
A498 [6] = experiment: Growth inhibition of human A498 cells incubated for 48 hrs by sulforhodamine B assay; format: functional; details: A498, 48 h
Procedure, shortened: (§2)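 Five-dose assay: five concentrations from 10-fold or ½-log serial dilutions. Cells are plated at 5,000–40,000 per well according to doubling time, grown 24 h, then exposed 48 h at 37 °C, 5% CO₂. Fixed with cold 50% TCA (final addition) for 60 min at 4 °C and stained with 0.4% SRB in 1% acetic acid. Bound dye is solubilized in 10 mM Tris base and read at 515 nm. GI₅₀ is where [(Ti−Tz)/(C−Tz)]×100 = 50, with a time-zero plate as Tz.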

[7] = Growth inhibition of human TK10 cells assessed as cell growth at 10^-8 M incubated for 48 hrs by sulforhodamine B assay; format: functional; details: TK-10, 48 h, read-out: Activity
[8] = Growth inhibition of human UO31 cells assessed as cell growth at 10^-8 M incubated for 48 hrs by sulforhodamine B assay; format: functional; details: UO-31, 48 h, read-out: Activity
[9] = Growth inhibition of human PC3 cells assessed as cell growth at 10^-8 M incubated for 48 hrs by sulforhodamine B assay; format: functional; details: PC-3, 48 h, read-out: Activity
SR [10] = experiment: Growth inhibition of human SR cells assessed as cell growth at 10^-7 M incubated for 48 hrs by sulforhodamine B assay; format: functional; details: read-out: Activity
A549 [11] = experiment: Growth inhibition of human A549/ATCC cells assessed as cell growth at 10^-7 M incubated for 48 hrs by sulforhodamine B assay; format: functional; details: A549, 48 h, read-out: Activity; procedure, shortened: as §2
NCI-H23 = experiment: Growth inhibition of human NCI-H23 cells assessed as cell growth at 10^-7 M incubated for 48 hrs by sulforhodamine B assay; format: functional; details: NCI-H23, 48 h, read-out: Activity
[12] = Growth inhibition of human TK10 cells assessed as cell growth at 10^-5 M incubated for 48 hrs by sulforhodamine B assay; format: functional; details: TK-10, 48 h, read-out: Activity
SR [13] = experiment: Growth inhibition of human SR cells assessed as cell growth at 10^-4 M incubated for 48 hrs by sulforhodamine B assay; format: functional; details: read-out: Activity
NCI-H522 = experiment: Growth inhibition of human NCI-H522 cells assessed as cell growth at 10^-4 M incubated for 48 hrs by sulforhodamine B assay; format: functional; details: NCI-H522, 48 h, read-out: Activity
[14] = Growth inhibition of human OVCAR4 cells assessed as cell growth at 10^-4 M incubated for 48 hrs by sulforhodamine B assay; format: functional; details: OVCAR-4, 48 h, read-out: Activity
A498 [15] = experiment: Growth inhibition of human A498 cells assessed as cell growth at 10^-4 M incubated for 48 hrs by sulforhodamine B assay; format: functional; details: A498, 48 h, read-out: Activity; procedure, shortened: as §2
MDA-MB-468 = experiment: Growth inhibition of human MDA-MB-468 cells assessed as cell growth at 10^-7 M incubated for 48 hrs by sulforhodamine B assay; format: functional; details: MDA-MB-468, 48 h, read-out: Activity
NCI-H322M = experiment: Growth inhibition of human NCI-H322M cells assessed as cell growth at 10^-8 M incubated for 48 hrs by sulforhodamine B assay; format: functional; details: read-out: Activity
[16] = Growth inhibition of human SF295 cells assessed as cell growth at 10^-8 M incubated for 48 hrs by sulforhodamine B assay; format: functional; details: SF-295, 48 h, read-out: Activity
Albumin = Albumin (Bos taurus, UniProt P02769); experiment: Binding affinity to bovine serum albumin assessed as binding constant in absorption spectra by Benesie-Hildebrand plot analysis; format: ADME; details: cattle, isolated protein
Procedure, shortened: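 BSA, 10 µM, in 0.1 M phosphate buffer pH 7.4, titrated with compound (0–20 µM per the figure; diluted from 10⁻³ mol L⁻¹ DMSO stocks). Run at 300 K in a 1 cm quartz cell. UV spectra taken 200–800 nm after 5 min equilibration; fluorescence excited at 280 nm, emission 351 nm, slit 10 nm. K is the intercept/slope ratio of a linear fit of 1/(A₀−A) or 1/(F₀−F) vs 1/[compound].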

A549 [17] = experiment: Growth inhibition of human A549/ATCC cells assessed as cell growth at 10 uM incubated for 48 hrs by sulforhodamine B assay; format: functional; details: A549, 48 h, read-out: Activity
Procedure, shortened: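 One-dose screen at 10 µM final. Cells are plated at 5,000–40,000 per well according to doubling time and preincubated 24 h at 37 °C, 5% CO₂. Compound (DMSO stock diluted in medium with 50 µg/ml gentamicin) is then added for 48 h. Growth percent is read by sulforhodamine B staining, absorbance at 515 nm.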

A549 [18] = experiment: Growth inhibition of human A549/ATCC cells assessed as cell growth at 10^-4 M incubated for 48 hrs by sulforhodamine B assay; format: functional; details: A549, 48 h, read-out: Activity
[19] = read-out: LC50 (the source's name)
[20] = read-out: pLC50 (the source's name) (converted)

Chain of Albumin (P02769 whole entry): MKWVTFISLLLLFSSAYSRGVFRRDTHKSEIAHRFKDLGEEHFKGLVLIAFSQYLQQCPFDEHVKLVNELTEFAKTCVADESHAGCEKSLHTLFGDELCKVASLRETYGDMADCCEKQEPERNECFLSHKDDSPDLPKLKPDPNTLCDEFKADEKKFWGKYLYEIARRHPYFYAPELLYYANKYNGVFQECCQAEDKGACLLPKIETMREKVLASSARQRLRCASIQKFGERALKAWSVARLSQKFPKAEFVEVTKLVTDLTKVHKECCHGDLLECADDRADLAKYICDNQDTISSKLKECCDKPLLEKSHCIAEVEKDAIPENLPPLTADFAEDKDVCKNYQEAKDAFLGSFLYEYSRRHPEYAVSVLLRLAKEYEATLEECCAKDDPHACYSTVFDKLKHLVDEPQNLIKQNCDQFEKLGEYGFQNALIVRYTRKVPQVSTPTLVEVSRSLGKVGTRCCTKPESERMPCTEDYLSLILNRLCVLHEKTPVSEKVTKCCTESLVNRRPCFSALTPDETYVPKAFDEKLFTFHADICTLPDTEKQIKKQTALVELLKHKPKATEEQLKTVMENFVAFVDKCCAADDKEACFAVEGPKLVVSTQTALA

In the case of `Fc1ccc(-c2nc(Nc3ccc(-c4nc5ccccc5[nH]4)cc3)nc(N3CCOCC3)n2)cc1`, the growth at 100 µM [1] is reported as -35%, the growth at 100 µM [2] is reported as -16% and the GI50 ([3]; read-out: GI50) is reported as 3090 nM. The CC50 [3, 19] was > 100 µM, the TGI ([3]; read-out: TGI) was > 100 µM and the GI50 ([3]; read-out: pGI50 (converted)) was 3090 nM. The CC50 [3, 20] was > 100 µM, the TGI ([3]; read-out: pTGI (converted)) was > 100 µM and the GI50 ([4]; read-out: GI50) was 3130 nM. The CC50 [4, 19] was > 100 µM, the TGI ([4]; read-out: TGI) was 13 µM and the GI50 ([4]; read-out: pGI50 (converted)) was 3160 nM. The CC50 [4, 20] was > 100 µM, the TGI ([4]; read-out: pTGI (converted)) was 13.2 µM and the GI50 ([5]; read-out: GI50) was 2370 nM. The CC50 [5, 19] was > 100 µM, the TGI ([5]; read-out: TGI) was 5.53 µM and the GI50 ([5]; read-out: pGI50 (converted)) was 2340 nM. The CC50 [5, 20] was > 100 µM, the TGI ([5]; read-out: pTGI (converted)) was 5.5 µM and the GI50 (A498 [6]; read-out: GI50) was 1520 nM. It also gave a CC50 (A498 [6]; [19]) of 8.42 µM, a TGI (A498 [6]; read-out: TGI) of 3.57 µM and a GI50 (A498 [6]; read-out: pGI50 (converted)) of 1510 nM. For the same compound, the CC50 (A498 [6]; [20]) was 8.51 µM, the TGI (A498 [6]; read-out: pTGI (converted)) was 3.55 µM and the growth at 0.01 µM [7] was 91%. The growth at 0.01 µM [8] was 88%, the growth at 0.01 µM [9] was 100% and the growth at 0.1 µM (SR [10]) was 87%. For the same compound, the growth at 0.1 µM (A549 [11]) was 100%, the growth at 0.1 µM (NCI-H23) was 91% and the growth at 10 µM [12] was -7%. It also gave a growth at 100 µM (SR [13]) of 1%, a growth at 100 µM (NCI-H522) of -31% and a growth at 100 µM [14] of -23%. The growth at 100 µM (A498 [15]) was -96%, the growth at 0.1 µM (MDA-MB-468) was 106% and the growth at 0.01 µM (NCI-H322M) was 101%. For the same compound, the growth at 0.01 µM [16] was 93%, the K (Albumin) was 1 ×10⁵ /M and the growth at 10 µM (A549 [17]) was 11.2%.

Work on `c1ccc(-c2nc(Nc3ccc(-c4nc5ccccc5[nH]4)cc3)nc(N3CCOCC3)n2)cc1` yielded a growth at 100 µM [1] of -61%, a growth at 100 µM [2] of -76% and a GI50 ([3]; read-out: GI50) of 1900 nM. It also gave a TGI ([3]; read-out: TGI) of 3.99 µM, a GI50 ([3]; read-out: pGI50 (converted)) of 1910 nM and a TGI ([3]; read-out: pTGI (converted)) of 3.98 µM. For the same compound, the GI50 ([4]; read-out: GI50) was 1680 nM, the CC50 [4, 19] was 5.63 µM and the TGI ([4]; read-out: TGI) was 3.08 µM. For the same compound, the GI50 ([4]; read-out: pGI50 (converted)) was 1700 nM, the CC50 [4, 20] was 5.62 µM and the TGI ([4]; read-out: pTGI (converted)) was 3.09 µM. The GI50 ([5]; read-out: GI50) was 2110 nM, the CC50 [5, 19] was 8.47 µM and the TGI ([5]; read-out: TGI) was 4.23 µM. For the same compound, the GI50 ([5]; read-out: pGI50 (converted)) was 2090 nM, the CC50 [5, 20] was 8.51 µM and the TGI ([5]; read-out: pTGI (converted)) was 4.27 µM. For the same compound, the GI50 (A498 [6]; read-out: GI50) was 1090 nM, the CC50 (A498 [6]; [19]) was 6.31 µM and the TGI (A498 [6]; read-out: TGI) was 2.62 µM. The GI50 (A498 [6]; read-out: pGI50 (converted)) was 1100 nM, the CC50 (A498 [6]; [20]) was 6.31 µM and the TGI (A498 [6]; read-out: pTGI (converted)) was 2.63 µM. It also gave a growth at 0.01 µM [7] of 99%, a growth at 0.01 µM [8] of 82% and a growth at 0.01 µM [9] of 99%. For the same compound, the growth at 0.1 µM (SR [10]) was 58%, the growth at 0.1 µM (A549 [11]) was 97% and the growth at 0.1 µM (NCI-H23) was 95%. It also gave a growth at 10 µM [12] of -87%, a growth at 100 µM (SR [13]) of -28% and a growth at 100 µM (A549 [18]) of -64%. It also gave a growth at 100 µM (NCI-H522) of -74%, a growth at 100 µM [14] of -98% and a growth at 100 µM (A498 [15]) of -100%. The growth at 0.1 µM (MDA-MB-468) was 112%, the growth at 0.01 µM (NCI-H322M) was 95% and the growth at 0.01 µM [16] was 94%. The K (Albumin) was 1.2 ×10⁵ /M and the growth at 10 µM (A549 [17]) was -68.5%.

Source: ChEMBL document CHEMBL3808334, “Synthesis and in vitro evaluation of novel triazine analogues as anticancer agents and their interaction studies with bovine serum albumin” (Eur J Med Chem, 2016)
